Each block holds one compound with its values, some of them ahead of it. Active and inactive are the calls of the source. The rule behind the calls is not given here.
How the values were obtained:
[1] = target: T1, Cathepsin S (Homo sapiens, UniProt P25774); test: Inhibition of human cathepsin-S
Target sequence in this assay (P25774 whole entry): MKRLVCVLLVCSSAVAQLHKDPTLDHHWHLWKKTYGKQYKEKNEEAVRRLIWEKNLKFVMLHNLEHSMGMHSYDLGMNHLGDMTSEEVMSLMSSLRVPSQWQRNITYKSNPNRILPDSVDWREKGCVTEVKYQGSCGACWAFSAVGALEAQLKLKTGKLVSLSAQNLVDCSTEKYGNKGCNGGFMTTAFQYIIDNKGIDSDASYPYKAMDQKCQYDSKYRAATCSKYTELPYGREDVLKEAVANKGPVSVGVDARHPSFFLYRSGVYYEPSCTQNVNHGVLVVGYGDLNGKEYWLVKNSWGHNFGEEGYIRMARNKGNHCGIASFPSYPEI

[2] = target: Cathepsin B (Homo sapiens, UniProt P07858); test: Inhibition of human cathepsin-B
Procedure, shortened: (§1)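 Human cathepsin B and K activity measured with a SensoLyte 520 cathepsin activity assay kit; LHVS as pan-cathepsin positive control.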

[3] = target: T2, Cathepsin K (Homo sapiens, UniProt P43235); test: Inhibition of human cathepsin-K; procedure, shortened: as §1
T2 sequence (P43235 whole entry): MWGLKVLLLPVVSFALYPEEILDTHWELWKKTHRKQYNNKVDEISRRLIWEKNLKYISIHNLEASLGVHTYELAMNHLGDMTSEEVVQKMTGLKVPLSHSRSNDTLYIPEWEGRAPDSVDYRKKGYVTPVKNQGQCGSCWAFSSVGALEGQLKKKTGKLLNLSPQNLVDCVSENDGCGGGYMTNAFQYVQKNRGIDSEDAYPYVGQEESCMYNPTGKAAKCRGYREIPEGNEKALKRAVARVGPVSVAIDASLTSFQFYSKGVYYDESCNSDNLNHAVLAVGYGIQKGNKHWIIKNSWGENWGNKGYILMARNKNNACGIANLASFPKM

[4] = AUC (0 to 24 hrs) in Sprague-Dawley rat at 5 mg/kg, iv and 10 mg/kg, po; type: ADME, organism-based; conditions: plasma
Procedure, shortened: (§2)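 Male Sprague–Dawley rats, 7 weeks of age, received one oral dose of 10 mg/kg or one intravenous dose of 5 mg/kg (n = 3 each); pharmacokinetic parameters determined.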

[5] = tested on: Mus musculus; test: Antiarthritic activity in DBA1/J mouse assessed as decrease in collagen-induced arthritis score and degree of paw swelling at 30 mg/kg, po qd for 14 days; type: functional, organism-based; set-up: dose 30 mg/kg
Procedure, shortened: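 Male DBA1/J mice (8 weeks, n = 7/group) immunized intradermally at tail base with bovine type II collagen in complete Freund's adjuvant, boosted 3 weeks later with collagen in incomplete Freund's adjuvant. Oral dosing once daily at 30 mg/kg in 10% hydroxypropyl-β-cyclodextrin/water, or vehicle, for 14 days. Arthritis score and paw swelling graded per paw every 2–3 days for 2 weeks from day 10 post-boost.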

[6] = Oral bioavailability in Sprague-Dawley rat at 10 mg/kg; type: ADME, organism-based; conditions: in vivo; procedure, shortened: as §2
[7] = Cmax in Sprague-Dawley rat at 5 mg/kg, iv and 10 mg/kg, po; type: ADME, organism-based; conditions: in vivo; procedure, shortened: as §2
[8] = target: T1, Cathepsin S; test: Inhibition of cathepsin-S in human Jiyoye cells assessed as conversion of invariant chain Lip10 to CLIP; type: cell-based
Procedure, shortened: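 Jiyoye cells were stimulated with IFN-γ and treated with the inhibitor at 1, 10, 100 and 1000 nM, alongside untreated controls. The read-out was Lip10 accumulation.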
Target sequence in this assay (P25774 115-331 limits assumed): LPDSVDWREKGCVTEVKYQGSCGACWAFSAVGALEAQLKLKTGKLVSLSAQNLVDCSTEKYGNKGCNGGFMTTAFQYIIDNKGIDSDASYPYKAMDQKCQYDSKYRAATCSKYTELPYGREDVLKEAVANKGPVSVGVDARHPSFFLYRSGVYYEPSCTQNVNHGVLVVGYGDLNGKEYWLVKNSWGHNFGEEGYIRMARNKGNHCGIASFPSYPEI

[9] = Half life in beagle dog at 1 mg/kg, iv and 10 mg/kg, po; type: ADME, organism-based, Canis lupus familiaris; conditions: in vivo
Procedure, shortened: (§3)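 Male beagle dogs aged 14 months dosed once, 10 mg/kg orally or 1 mg/kg intravenously, n = 3 per route; pharmacokinetic parameters calculated.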

[10] = Metabolic stability in rat liver microsomes assessed as compound remaining at 5 uM after 60 mins; type: ADME, Microsome; conditions: read-out: Stability
Procedure, shortened: (§4)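 Compound at 5 µM incubated 60 min with mouse, rat, dog or human liver microsomes, in duplicate; result given as percentage of parent remaining.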

[11] = Cmax in ICR mouse at 5 mg/kg, iv and 10 mg/kg, po; type: ADME, organism-based; conditions: in vivo
Procedure, shortened: (§5)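 Single dose given orally (10 mg/kg) or intravenously (5 mg/kg) to male ICR mice, 7 weeks old, n = 3 per route; pharmacokinetic parameters derived from these dosings.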

[12] = target: T3, Cytochrome P450 1A2 (Homo sapiens, UniProt P05177); test: Inhibition of CYP1A2 (unknown origin) by fluorescence detection method; type: ADME
T3 sequence (P05177 whole entry): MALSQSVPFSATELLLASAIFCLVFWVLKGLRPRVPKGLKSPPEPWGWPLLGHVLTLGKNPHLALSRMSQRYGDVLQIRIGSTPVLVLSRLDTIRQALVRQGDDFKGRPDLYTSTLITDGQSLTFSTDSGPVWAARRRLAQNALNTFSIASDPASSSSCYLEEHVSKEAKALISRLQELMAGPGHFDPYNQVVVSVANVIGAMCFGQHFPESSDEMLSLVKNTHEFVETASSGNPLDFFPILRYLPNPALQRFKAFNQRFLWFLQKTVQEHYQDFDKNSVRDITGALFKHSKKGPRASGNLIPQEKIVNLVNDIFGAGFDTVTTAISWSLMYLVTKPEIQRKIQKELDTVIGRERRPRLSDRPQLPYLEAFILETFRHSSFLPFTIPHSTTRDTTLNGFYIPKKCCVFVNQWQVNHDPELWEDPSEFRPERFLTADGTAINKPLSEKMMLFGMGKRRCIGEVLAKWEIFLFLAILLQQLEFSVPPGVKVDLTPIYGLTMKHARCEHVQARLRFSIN

[13] = target: Cytochrome P450 2C9 (Homo sapiens, UniProt P11712); test: Inhibition of CYP2C9 (unknown origin) by fluorescence detection method; type: ADME
[14] = Oral bioavailability in ICR mouse at 10 mg/kg; type: ADME, organism-based; conditions: in vivo; procedure, shortened: as §5
[15] = AUC (0 to 24 hrs) in beagle dog at 1 mg/kg, iv and 10 mg/kg, po; type: ADME, organism-based, Canis lupus familiaris; conditions: plasma; procedure, shortened: as §3
[16] = Metabolic stability in dog liver microsomes assessed as compound remaining at 5 uM after 60 mins; type: ADME, Canis lupus familiaris, Microsome; conditions: read-out: Stability; procedure, shortened: as §4
[17] = Half life in Sprague-Dawley rat at 5 mg/kg, iv and 10 mg/kg, po; type: ADME, organism-based; conditions: in vivo; procedure, shortened: as §2
[18] = Cmax in beagle dog at 1 mg/kg, iv and 10 mg/kg, po; type: ADME, organism-based, Canis lupus familiaris; conditions: in vivo; procedure, shortened: as §3
[19] = target: Cytochrome P450 3A4 (Homo sapiens, UniProt P08684); test: Inhibition of CYP3A4 (unknown origin) by fluorescence detection method; type: ADME
[20] = Metabolic stability in human liver microsomes assessed as compound remaining at 5 uM after 60 mins; type: ADME, Microsome; conditions: read-out: Stability; procedure, shortened: as §4
[21] = Oral bioavailability in beagle dog at 10 mg/kg; type: ADME, organism-based, Canis lupus familiaris; conditions: in vivo; procedure, shortened: as §3
[22] = AUC (0 to 24 hrs) in ICR mouse at 5 mg/kg, iv and 10 mg/kg, po; type: ADME, organism-based; conditions: plasma; procedure, shortened: as §5
[23] = target: Cytochrome P450 2D6 (Homo sapiens, UniProt P10635); test: Inhibition of CYP2D6 (unknown origin) by fluorescence detection method; type: ADME
[24] = target: Cytochrome P450 2C19 (Homo sapiens, UniProt P33261); test: Inhibition of CYP2C19 (unknown origin) by fluorescence detection method; type: ADME
[25] = Half life in ICR mouse at 5 mg/kg, iv and 10 mg/kg, po; type: ADME, organism-based; conditions: in vivo; procedure, shortened: as §5
[26] = Metabolic stability in mouse liver microsomes assessed as compound remaining at 5 uM after 60 mins; type: ADME, Microsome; conditions: read-out: Stability; procedure, shortened: as §4

Sequence of Cytochrome P450 2C19 (P33261 whole entry): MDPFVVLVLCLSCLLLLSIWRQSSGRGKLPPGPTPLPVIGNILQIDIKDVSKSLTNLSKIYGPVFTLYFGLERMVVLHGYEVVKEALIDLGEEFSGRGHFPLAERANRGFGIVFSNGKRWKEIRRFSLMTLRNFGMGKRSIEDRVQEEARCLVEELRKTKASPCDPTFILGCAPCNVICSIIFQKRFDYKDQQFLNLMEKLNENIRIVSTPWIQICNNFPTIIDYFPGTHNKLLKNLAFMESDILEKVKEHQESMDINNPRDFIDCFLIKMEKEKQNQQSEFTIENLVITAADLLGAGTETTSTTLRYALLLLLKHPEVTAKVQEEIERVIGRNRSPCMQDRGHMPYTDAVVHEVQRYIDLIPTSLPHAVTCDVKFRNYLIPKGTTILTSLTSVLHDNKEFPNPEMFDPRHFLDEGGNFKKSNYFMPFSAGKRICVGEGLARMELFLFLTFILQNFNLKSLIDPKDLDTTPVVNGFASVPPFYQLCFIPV
Sequence of Cytochrome P450 2C9 (P11712 whole entry): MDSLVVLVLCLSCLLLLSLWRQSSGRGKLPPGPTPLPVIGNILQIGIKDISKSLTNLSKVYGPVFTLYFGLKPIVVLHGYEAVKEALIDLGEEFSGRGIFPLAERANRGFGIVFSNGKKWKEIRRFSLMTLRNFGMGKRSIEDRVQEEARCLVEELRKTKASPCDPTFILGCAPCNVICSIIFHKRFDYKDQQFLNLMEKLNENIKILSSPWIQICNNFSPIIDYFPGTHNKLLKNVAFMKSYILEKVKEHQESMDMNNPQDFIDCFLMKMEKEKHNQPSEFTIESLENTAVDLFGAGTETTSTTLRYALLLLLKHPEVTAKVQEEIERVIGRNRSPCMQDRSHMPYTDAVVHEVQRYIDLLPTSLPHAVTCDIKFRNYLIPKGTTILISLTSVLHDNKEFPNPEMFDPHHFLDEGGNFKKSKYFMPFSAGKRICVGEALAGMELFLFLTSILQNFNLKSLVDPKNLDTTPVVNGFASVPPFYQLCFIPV
Sequence of Cytochrome P450 3A4 (P08684 whole entry): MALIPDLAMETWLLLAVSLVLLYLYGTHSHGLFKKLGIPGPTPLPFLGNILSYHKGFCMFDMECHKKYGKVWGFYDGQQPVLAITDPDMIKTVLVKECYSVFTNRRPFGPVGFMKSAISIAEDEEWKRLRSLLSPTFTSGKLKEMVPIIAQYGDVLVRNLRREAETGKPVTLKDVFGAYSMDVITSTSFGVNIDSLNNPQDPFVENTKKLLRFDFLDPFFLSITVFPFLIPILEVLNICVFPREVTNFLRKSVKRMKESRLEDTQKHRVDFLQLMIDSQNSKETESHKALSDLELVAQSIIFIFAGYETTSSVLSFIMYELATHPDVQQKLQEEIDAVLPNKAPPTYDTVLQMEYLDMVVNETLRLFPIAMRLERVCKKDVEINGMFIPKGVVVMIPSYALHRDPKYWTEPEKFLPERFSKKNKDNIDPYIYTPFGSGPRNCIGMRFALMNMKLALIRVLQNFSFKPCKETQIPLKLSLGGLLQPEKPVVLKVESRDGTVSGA
Sequence of Cytochrome P450 2D6 (P10635 whole entry): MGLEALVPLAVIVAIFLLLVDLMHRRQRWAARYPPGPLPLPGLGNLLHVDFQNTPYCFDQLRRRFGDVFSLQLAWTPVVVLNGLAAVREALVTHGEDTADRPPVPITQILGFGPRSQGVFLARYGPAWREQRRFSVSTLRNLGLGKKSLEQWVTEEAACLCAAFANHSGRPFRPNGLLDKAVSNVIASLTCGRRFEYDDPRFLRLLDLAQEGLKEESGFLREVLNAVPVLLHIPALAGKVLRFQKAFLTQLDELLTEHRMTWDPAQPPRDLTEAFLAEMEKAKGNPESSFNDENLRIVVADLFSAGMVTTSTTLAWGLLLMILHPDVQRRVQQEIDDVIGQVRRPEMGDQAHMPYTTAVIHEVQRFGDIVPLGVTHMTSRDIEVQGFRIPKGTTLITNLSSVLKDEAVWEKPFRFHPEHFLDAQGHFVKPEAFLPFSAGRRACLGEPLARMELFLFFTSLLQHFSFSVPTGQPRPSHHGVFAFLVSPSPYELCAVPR

Compound: CCC(NC(=O)[C@@H]1C[C@@H](S(=O)(=O)c2ccccc2)CN1C(=O)c1ccc(Cl)cc1)C(=O)c1nc2ccccc2o1 (stereo not given in full)
IC50 [1]: 2 nM

Compound: CCC(NC(=O)[C@@H]1C[C@@H](S(=O)(=O)c2ccc(F)cc2)CN1C(C)=O)C(=O)c1nc2ccccc2o1 (stereo not given in full)
IC50 [1]: 3.2 nM

Compound: CC(=O)N1C[C@H](S(=O)(=O)c2ccccc2)C[C@H]1C(=O)NC(C)C(=O)c1nc2ccccc2o1 (stereo not given in full)
IC50 [1]: 18.1 nM

Compound: CCC(NC(=O)[C@@H]1C[C@@H](S(=O)(=O)c2ccccc2)CN1)C(=O)c1nc2ccccc2o1 (stereo not given in full)
IC50 [1]: 156 nM

Compound: CC[C@H](NC(=O)[C@@H]1C[C@@H](S(=O)(=O)c2ccccc2)CN1C(C)=O)C(=O)c1nc2ccccc2o1
AUC(0-t) [4]: 7250 ng·h/mL
Activity [5]: Active
IC50 [2]: > 10000 nM
bioavailability [6]: 64.8%
Cmax [7]: 3520 ng/mL
inhibition [8]: Active
half-life [9]: 3.7 h
remaining at 1 h, 5 µM [10]: 37%
Cmax [11]: 1910 ng/mL
IC50 [12]: > 20000 nM
IC50 [13]: 5000 nM
bioavailability [14]: 28.7%
AUC(0-t) [15]: 5050 ng·h/mL
remaining at 1 h, 5 µM [16]: 47%
half-life [17]: 2.1 h
Cmax [18]: 3820 ng/mL
IC50 [19]: 9950 nM
IC50 [3]: > 10000 nM
remaining at 1 h, 5 µM [20]: 70%
bioavailability [21]: 48.6%
AUC(0-t) [22]: 1030 ng·h/mL
IC50 [23]: > 20000 nM
IC50 [24]: > 20000 nM
IC50 [1]: 3.3 nM
half-life [25]: 1.6 h
remaining at 1 h, 5 µM [26]: 37%

Compound: CCC(NC(=O)[C@@H]1C[C@@H](S(=O)(=O)c2ccccc2Cl)CN1C(C)=O)C(=O)c1nc2ccccc2o1 (stereo not given in full)
IC50 [1]: 2.3 nM

Compound: CCC(NC(=O)[C@@H]1C[C@@H](S(=O)(=O)c2ccccc2)CN1C(=O)N1CCCC1)C(=O)c1nc2ccccc2o1 (stereo not given in full)
IC50 [1]: 3.7 nM

Compound: CCC(NC(=O)[C@@H]1C[C@@H](S(=O)(=O)c2ccccc2)CN1C(=O)c1ccncc1)C(=O)c1nc2ccccc2o1 (stereo not given in full)
IC50 [1]: 3.3 nM

Compound: CCC(NC(=O)[C@@H]1C[C@@H](S(=O)(=O)c2ccccc2)CN1C(=O)C(C)C)C(=O)c1nc2ccccc2o1 (stereo not given in full)
IC50 [1]: 2.4 nM

Other lines, results leading:

IC50 [1]: 83.7 nM
Compound: CCC(NC(=O)[C@@H]1C[C@@H]([S@](=O)c2ccccc2)CN1C(C)=O)C(=O)c1nc2ccccc2o1 (stereo not given in full)

IC50 [2]: > 1000 nM
IC50 [3]: > 1000 nM
IC50 [1]: 1.1 nM
Compound: CCC(NC(=O)[C@@H]1C[C@@H](S(=O)(=O)c2ccccc2)CN1C(=O)c1cccc(Cl)c1)C(=O)c1nc2ccccc2o1 (stereo not given in full)

IC50 [1]: 20.7 nM
Compound: CCC(NC(=O)[C@@H]1C[C@@H](Sc2ccccc2)CN1C(C)=O)C(=O)c1nc2ccccc2o1 (stereo not given in full)

IC50 [1]: > 100 nM
Compound: CCC(NC(=O)[C@@H]1C[C@@H](S(=O)(=O)CC)CN1C(C)=O)C(=O)c1nc2ccccc2o1 (stereo not given in full)

IC50 [2]: > 10000 nM
IC50 [3]: > 10000 nM
IC50 [1]: 3 nM
Compound: CCC(NC(=O)[C@@H]1C[C@@H](S(=O)(=O)c2ccccc2)CN1C(=O)c1ccccc1)C(=O)c1nc2ccccc2o1 (stereo not given in full)

IC50 [1]: 3.3 nM
Compound: CCC(NC(=O)[C@@H]1C[C@@H](S(=O)(=O)c2ccccc2)CN1C(=O)CCOC)C(=O)c1nc2ccccc2o1 (stereo not given in full)

IC50 [1]: 45.4 nM
Compound: CCC(NC(=O)[C@@H]1C[C@@H](S(=O)(=O)c2ccccc2)CN1CC(C)=O)C(=O)c1nc2ccccc2o1 (stereo not given in full)
